From ChEMBL document CHEMBL2406966, “Structure and Property Based Design of Pyrazolo[1,5-a]pyrimidine Inhibitors of CK2 Kinase with Activity in Vivo” (ACS Med Chem Lett, 2013)
pIC50: −log10 of the molar value. Converted amounts (≈) assume the structure as drawn. The source made the active and inactive calls. No cut-off for these calls is given here.

How the values were obtained:
[1] = target: T1, Dual specificity tyrosine-phosphorylation-regulated kinase 3 (Homo sapiens, UniProt O43781); assay: Inhibition of Dyrk-3 (unknown origin)
T1 sequence (O43781 whole entry): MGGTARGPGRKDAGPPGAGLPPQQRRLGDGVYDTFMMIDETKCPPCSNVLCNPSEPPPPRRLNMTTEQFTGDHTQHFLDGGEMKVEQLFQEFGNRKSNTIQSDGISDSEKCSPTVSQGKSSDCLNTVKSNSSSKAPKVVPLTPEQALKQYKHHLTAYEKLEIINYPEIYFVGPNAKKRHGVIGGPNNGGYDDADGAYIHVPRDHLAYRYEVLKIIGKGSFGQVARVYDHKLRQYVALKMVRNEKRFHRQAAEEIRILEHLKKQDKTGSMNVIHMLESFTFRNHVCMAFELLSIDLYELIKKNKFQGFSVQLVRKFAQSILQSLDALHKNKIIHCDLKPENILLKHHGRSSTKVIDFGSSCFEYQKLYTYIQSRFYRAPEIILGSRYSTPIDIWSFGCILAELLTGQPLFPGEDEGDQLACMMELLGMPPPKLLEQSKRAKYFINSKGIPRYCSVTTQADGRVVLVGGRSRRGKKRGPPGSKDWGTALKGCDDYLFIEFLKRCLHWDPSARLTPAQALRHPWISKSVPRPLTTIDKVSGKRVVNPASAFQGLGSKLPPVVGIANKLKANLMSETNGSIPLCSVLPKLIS

[2] = Intrinsic clearance in rat liver microsomes; type: ADME, Microsome; details: read-out: CLH
Outline: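 Incubation with rat liver microsomes; intrinsic clearance reported in μL/min/mg.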

Mus musculus [3] = assay: In vivo inhibition of CK2 in human DLD2 cells xenografted in mouse assessed as inhibition of AKT phosphorylation at Ser129 at 10 mg/kg, po measured at 24 hrs by Western blot analysis; type: functional, organism-based; design: dose 10 mg/kg
Outline: (§1)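 Mice bearing DLD-1 xenografts overexpressing AKT1 received a single oral dose (10 or 12.5 mg/kg). Tumour cell lysates were taken at 3, 8 and 24 h post-dose and probed for pAKT S129 by Western blot.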

[4] = target: Death-associated protein kinase 3 (Homo sapiens) (UniProt O43293); assay: Inhibition of Dapk-3 (unknown origin) assessed as residual activity at 0.1 uM/L relative to control
Outline: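 Kinome-wide competition binding panel: measures the compound's ability to compete with an immobilized, active-site-directed ligand for kinase binding. Inhibitor tested at 0.1 μM/L. Read-out is residual activity as a percentage of the DMSO control.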

[5] = target: Cyclin-dependent kinase 2 (Homo sapiens, UniProt P24941); assay: Inhibition of CDK2 (unknown origin)
[6] = target: Serine/threonine-protein kinase pim-3 (Homo sapiens, UniProt Q86V86); assay: Inhibition of PIM3 (unknown origin)
Mus musculus [7] = assay: In vivo inhibition of CK2 in human DLD2 cells xenografted in mouse assessed as inhibition of AKT phosphorylation at Ser129 at 10 mg/kg, po measured at 3 to 8 hrs by Western blot analysis; type: functional, organism-based; design: dose 10 mg/kg; outline: as §1
[8] = Aqueous solubility of the compound in phosphate buffer at pH 7.4 after 24 hrs; type: physicochemical
[9] = target: Dual specificity tyrosine-phosphorylation-regulated kinase 1A (Homo sapiens) (UniProt Q13627); assay: Inhibition of Dyrk-1 (unknown origin) assessed as residual activity at 0.1 uM/L relative to control
Outline: (§2)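 KINOMEscan competition binding panel measuring displacement of an immobilized, active-site-directed ligand. Test concentration was 0.1 μM/L. Read-out was residual activity as % of DMSO control.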

[10] = Fraction unbound in human plasma at 10 uM by equilibrium dialysis method; type: ADME, cell-free
[11] = target: Death-associated protein kinase 2 (Homo sapiens) (UniProt Q9UIK4); assay: Inhibition of Dapk-2 (unknown origin) assessed as residual activity at 0.1 uM/L relative to control; outline: as §2
[12] = Antitumor activity against human DLD2 cells xenografted in mouse assessed as tumor growth inhibition at 10 mg/kg, po qd after 14 days relative to control; type: functional; details: DLD2, 336 h, read-out: TGI
[13] = target: Homeodomain-interacting protein kinase 3 (Homo sapiens) (UniProt Q9H422); assay: Inhibition of Hipk-3 (unknown origin) assessed as residual activity at 0.1 uM/L relative to control; outline: as §2
[14] = Plasma half life in rat at 10 mg/kg, po; type: ADME, organism-based; design: dose 10 mg/kg, route oral
Outline: (§3)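 Rats were given a single oral dose of 10 mg/kg. Plasma pharmacokinetics yielded bioavailability (F, %), half-life (h) and clearance (mL/min/kg).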

[15] = target: Death-associated protein kinase 1 (Homo sapiens) (UniProt P53355); assay: Inhibition of Dapk-1 (unknown origin) assessed as residual activity at 0.1 uM/L relative to control; outline: as §2
[16] = target: Homeodomain-interacting protein kinase 1 (Homo sapiens) (UniProt Q86Z02); assay: Inhibition of Hipk-1 (unknown origin) assessed as residual activity at 0.1 uM/L relative to control; outline: as §2
[17] = Antitumor activity against human DLD2 cells xenografted in mouse assessed as tumor growth inhibition at 5 mg/kg, po bid after 14 days relative to control; type: functional; details: DLD2, 336 h, read-out: TGI
HCT-116 = assay: Growth inhibition of human HCT116 cells after 72 hrs by Alamar blue assay; type: functional; details: HCT-116, 72 h
physchem = details: octanol/water, pH 7.4
[18] = target: Glycogen synthase kinase-3 beta (Homo sapiens, UniProt P49841); assay: Inhibition of GSK3beta (unknown origin)
[19] = target: T2, Dual specificity tyrosine-phosphorylation-regulated kinase 2 (Homo sapiens) (UniProt Q92630); assay: Inhibition of Dyrk-2 (unknown origin) assessed as residual activity at 0.1 uM/L relative to control; outline: as §2
T2 sequence (whole entry): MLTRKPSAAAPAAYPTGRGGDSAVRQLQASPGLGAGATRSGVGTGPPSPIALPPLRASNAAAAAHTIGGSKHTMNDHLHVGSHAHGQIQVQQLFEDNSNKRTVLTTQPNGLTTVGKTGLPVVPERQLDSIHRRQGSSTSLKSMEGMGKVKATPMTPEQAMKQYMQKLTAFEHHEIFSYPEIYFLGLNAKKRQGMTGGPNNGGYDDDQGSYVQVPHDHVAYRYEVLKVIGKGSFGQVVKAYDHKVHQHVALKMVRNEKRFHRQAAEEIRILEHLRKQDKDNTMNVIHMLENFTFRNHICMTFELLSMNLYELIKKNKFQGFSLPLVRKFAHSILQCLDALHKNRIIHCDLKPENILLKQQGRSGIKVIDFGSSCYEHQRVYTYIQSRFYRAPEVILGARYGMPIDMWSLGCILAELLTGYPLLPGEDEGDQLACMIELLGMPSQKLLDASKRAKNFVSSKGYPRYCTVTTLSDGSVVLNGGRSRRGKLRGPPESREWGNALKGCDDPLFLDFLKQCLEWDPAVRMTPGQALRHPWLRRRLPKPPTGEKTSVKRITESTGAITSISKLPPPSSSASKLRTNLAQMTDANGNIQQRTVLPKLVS

[20] = target: Homeodomain-interacting protein kinase 2 (Homo sapiens, UniProt Q9H2X6); assay: Inhibition of Hipk-2 (unknown origin)
Mus musculus [21] = assay: In vivo inhibition of CK2 in human DLD2 cells xenografted in mouse assessed as inhibition of AKT phosphorylation at Ser129 at 10 mg/kg, po measured up to 24 hrs by ELISA; type: functional, organism-based; design: dose 10 mg/kg
Outline: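 DLD-1 AKT1-overexpressing xenograft mice received a single oral dose of 10 mg/kg. pAKT S129 in tumour cell lysates was quantified by ELISA over time and plotted against plasma drug concentration.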

[22] = target: Casein kinase II subunit alpha (Homo sapiens, UniProt P68400); assay: Inhibition of N-terminal His6X-tagged recombinant human full length casein kinase-2alpha expressed in SF21 cells using BODIPY-FL-RRRDDDSDDD-CONH2 as substrate preincubated for 20 mins measured after 90 mins by mobility shift assay
cells = details: Homo sapiens, HCT-116
[23] = target: Voltage-gated inwardly rectifying potassium channel KCNH2 (Homo sapiens, UniProt Q12809); assay: Binding affinity to human ERG expressed in CHO cells by IonWorks assay
[24] = Cmax in po dosed rat; type: ADME, organism-based; design: route oral; details: in vivo
MDR1 [25] = assay: Efflux ratio of apparent permeability across apical to basolateral side in porcine LLC cells expressing MDR1; type: ADME, cell-based, Sus scrofa; details: pig, LLC-PK1
Outline: (§4)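 MDR1-expressing LLCK cell monolayers. Apical-to-basolateral apparent permeability (Papp) measured in cm/s; efflux ratio also determined.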

MDR1 [26] = assay: Apparent permeability across apical to basolateral side in porcine LLC cells expressing MDR1; type: ADME, cell-based, Sus scrofa; details: pig, LLC-PK1; outline: as §4
[27] = Inhibition of casein kinase-2 (unknown origin); design: species or system Homo sapiens
Outline: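 Recombinant human full-length CK2α phosphorylating a synthetic peptide substrate, run at Km ATP concentration.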

Mus musculus [28] = assay: In vivo inhibition of CK2 in human DLD2 cells xenografted in mouse assessed as inhibition of AKT phosphorylation at Ser129 at 12.5 mg/kg, po measured at 3 to 24 hrs by Western blot analysis; type: functional, organism-based; design: dose 12.5 mg/kg; outline: as §1
[29] = Oral bioavailability in rat at 10 mg/kg; type: ADME, organism-based; details: in vivo; outline: as §3
[30] = Clearance in rat at 10 mg/kg, po; type: ADME, organism-based; design: dose 10 mg/kg, route oral; details: in vivo; outline: as §3

Chain of Voltage-gated inwardly rectifying potassium channel KCNH2 (Q12809 whole entry): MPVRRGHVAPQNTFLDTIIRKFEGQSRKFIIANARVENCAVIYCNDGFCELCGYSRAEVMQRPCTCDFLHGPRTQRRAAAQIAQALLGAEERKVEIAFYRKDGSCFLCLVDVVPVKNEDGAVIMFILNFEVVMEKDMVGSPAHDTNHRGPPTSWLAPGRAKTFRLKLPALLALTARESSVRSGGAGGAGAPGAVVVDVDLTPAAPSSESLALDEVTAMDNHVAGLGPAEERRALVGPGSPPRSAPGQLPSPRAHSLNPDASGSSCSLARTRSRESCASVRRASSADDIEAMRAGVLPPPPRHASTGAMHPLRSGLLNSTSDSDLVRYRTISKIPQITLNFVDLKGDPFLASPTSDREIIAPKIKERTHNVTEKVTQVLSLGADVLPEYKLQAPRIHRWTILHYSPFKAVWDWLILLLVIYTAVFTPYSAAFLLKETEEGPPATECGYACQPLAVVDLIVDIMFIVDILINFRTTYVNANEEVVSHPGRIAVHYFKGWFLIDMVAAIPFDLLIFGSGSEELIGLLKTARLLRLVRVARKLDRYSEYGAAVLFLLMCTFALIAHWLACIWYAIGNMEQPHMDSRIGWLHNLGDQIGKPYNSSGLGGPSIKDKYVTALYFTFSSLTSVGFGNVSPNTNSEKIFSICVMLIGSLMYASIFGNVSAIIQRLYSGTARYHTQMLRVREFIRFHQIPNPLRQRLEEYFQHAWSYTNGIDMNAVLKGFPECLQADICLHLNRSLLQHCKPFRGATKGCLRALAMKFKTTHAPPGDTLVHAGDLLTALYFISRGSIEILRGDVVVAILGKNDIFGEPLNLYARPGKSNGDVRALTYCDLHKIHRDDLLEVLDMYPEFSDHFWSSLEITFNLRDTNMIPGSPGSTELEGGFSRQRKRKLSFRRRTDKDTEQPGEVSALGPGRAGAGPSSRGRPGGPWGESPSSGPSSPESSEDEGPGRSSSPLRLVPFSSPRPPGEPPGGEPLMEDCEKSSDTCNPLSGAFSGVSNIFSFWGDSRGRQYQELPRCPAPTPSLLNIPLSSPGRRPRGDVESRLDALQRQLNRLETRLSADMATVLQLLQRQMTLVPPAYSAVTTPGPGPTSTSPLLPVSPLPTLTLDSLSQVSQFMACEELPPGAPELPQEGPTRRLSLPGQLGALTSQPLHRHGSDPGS
Chain of Casein kinase II subunit alpha (P68400 whole entry): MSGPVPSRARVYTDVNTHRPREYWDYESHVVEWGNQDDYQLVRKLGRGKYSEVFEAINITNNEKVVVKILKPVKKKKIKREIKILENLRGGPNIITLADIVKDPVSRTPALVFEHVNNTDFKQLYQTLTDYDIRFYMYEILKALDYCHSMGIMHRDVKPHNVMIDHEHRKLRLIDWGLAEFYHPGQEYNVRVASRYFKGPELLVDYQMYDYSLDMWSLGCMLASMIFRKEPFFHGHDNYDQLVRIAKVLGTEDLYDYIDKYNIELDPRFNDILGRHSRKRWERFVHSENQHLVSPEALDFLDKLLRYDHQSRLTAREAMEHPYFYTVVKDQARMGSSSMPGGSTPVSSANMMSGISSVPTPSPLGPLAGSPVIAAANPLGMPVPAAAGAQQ
Chain of Glycogen synthase kinase-3 beta (P49841 whole entry): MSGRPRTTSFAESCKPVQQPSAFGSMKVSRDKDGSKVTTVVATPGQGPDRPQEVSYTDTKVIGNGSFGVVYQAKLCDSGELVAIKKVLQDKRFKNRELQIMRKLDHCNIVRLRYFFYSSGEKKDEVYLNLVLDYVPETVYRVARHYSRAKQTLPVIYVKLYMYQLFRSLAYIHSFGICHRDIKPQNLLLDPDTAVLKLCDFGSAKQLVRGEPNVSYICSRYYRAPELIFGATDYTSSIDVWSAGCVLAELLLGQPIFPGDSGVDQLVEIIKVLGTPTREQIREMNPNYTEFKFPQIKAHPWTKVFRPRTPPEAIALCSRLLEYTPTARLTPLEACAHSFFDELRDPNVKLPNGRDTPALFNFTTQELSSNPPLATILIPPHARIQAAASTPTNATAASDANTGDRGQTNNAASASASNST
Chain of Homeodomain-interacting protein kinase 3 (Homo sapiens) (Q9H422 whole entry, looked up): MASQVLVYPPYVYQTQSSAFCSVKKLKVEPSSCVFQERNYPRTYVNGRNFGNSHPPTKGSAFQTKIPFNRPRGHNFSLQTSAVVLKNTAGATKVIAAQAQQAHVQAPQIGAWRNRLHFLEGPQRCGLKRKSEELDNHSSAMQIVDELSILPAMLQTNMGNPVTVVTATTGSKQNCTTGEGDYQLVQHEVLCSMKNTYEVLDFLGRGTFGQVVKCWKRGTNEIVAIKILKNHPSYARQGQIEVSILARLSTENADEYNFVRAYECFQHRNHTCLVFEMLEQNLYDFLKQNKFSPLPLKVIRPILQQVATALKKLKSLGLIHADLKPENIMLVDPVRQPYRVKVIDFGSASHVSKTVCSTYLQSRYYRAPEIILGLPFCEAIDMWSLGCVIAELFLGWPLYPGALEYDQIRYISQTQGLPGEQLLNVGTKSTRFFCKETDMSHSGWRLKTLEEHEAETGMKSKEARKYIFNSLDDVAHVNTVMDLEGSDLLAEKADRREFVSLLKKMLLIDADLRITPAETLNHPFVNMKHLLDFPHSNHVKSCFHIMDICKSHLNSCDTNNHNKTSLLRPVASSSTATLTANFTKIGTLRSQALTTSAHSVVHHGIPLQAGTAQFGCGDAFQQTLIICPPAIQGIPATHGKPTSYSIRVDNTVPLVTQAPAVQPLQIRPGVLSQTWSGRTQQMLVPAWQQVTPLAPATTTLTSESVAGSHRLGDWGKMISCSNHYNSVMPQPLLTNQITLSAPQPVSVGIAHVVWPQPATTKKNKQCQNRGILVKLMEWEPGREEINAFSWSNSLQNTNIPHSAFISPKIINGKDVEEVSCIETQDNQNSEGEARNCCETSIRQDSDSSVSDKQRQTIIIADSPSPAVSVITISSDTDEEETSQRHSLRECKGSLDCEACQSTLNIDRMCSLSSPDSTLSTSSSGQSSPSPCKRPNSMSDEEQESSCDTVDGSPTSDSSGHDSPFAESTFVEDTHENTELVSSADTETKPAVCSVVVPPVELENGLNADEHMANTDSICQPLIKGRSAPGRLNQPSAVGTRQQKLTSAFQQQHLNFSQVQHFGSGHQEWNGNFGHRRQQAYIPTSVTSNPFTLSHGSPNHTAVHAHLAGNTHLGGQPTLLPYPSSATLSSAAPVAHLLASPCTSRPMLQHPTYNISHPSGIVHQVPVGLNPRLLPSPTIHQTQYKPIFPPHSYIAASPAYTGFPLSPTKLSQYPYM
Chain of Death-associated protein kinase 1 (Homo sapiens) (P53355 whole entry, looked up): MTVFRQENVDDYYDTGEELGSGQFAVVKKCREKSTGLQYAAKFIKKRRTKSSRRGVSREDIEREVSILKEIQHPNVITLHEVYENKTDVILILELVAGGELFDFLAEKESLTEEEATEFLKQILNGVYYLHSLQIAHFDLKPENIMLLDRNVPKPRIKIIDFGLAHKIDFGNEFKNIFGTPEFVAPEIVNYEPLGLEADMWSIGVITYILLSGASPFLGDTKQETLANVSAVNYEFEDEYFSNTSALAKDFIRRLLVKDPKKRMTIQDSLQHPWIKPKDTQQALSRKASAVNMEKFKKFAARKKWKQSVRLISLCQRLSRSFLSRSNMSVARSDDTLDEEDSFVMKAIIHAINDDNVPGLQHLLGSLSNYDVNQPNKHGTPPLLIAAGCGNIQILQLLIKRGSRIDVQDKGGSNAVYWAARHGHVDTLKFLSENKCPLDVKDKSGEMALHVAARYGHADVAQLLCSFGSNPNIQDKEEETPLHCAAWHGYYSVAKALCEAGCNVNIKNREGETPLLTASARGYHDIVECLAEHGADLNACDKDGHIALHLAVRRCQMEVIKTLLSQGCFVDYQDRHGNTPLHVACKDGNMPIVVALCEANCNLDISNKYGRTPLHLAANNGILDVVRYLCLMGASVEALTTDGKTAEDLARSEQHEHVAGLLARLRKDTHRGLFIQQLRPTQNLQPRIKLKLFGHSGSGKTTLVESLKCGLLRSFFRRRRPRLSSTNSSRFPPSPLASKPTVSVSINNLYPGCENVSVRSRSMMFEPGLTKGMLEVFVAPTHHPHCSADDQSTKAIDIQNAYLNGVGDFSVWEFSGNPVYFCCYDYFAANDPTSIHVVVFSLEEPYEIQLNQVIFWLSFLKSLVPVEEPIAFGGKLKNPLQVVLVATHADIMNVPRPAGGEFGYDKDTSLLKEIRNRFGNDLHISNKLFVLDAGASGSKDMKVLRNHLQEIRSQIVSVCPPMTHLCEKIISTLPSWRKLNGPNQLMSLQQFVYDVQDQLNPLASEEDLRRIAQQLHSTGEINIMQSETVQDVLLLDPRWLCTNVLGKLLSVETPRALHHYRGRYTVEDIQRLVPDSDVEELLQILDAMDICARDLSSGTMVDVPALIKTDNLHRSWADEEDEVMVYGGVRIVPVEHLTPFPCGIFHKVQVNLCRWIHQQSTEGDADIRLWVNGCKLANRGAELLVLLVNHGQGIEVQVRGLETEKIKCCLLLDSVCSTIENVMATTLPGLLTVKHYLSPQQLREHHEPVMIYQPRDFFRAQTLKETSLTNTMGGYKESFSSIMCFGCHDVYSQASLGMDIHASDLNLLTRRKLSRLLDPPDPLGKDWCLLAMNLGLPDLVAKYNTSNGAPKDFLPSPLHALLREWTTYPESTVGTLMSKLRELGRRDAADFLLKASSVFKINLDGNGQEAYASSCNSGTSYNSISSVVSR
Chain of Death-associated protein kinase 2 (Homo sapiens) (Q9UIK4 whole entry, looked up): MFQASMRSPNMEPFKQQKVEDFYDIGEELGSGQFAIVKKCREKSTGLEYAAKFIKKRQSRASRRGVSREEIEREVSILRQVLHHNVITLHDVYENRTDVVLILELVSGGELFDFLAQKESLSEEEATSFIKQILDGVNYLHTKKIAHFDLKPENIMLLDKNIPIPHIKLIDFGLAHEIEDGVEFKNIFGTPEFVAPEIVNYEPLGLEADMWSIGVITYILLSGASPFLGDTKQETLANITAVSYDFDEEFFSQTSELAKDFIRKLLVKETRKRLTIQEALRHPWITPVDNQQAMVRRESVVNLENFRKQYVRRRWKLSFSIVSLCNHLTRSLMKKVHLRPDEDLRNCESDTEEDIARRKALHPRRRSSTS

| Structure (SMILES) | microsomal CLint [2] | solubility at 24 h [8] | fraction unbound at 10 µM [10] | GI50 (HCT-116) | logD at 5 h (physchem) | pIC50 [22] | pIC50 (cells) | pIC50 [23] | Cmax [24] | also measured |
| --- | --- | --- | --- | --- | --- | --- | --- | --- | --- | --- |
| CC(=O)Nc1cc(Nc2cc(NC3CC3)n3ncc(C#N)c3n2)ccc1C | 15 µL/min/mg | 8 µM (≈ 2.89 µg/mL) | 0.08 | 81 nM | 2.4 |  |  |  |  | pIC50 [1]: 7.15; inhibition (Mus musculus [3]): inactive; Activity [4]: 22%; pIC50 [5]: 5.14; pIC50 [6]: 6.82; inhibition (Mus musculus [7]): Active; Activity [9]: 43%; Activity [11]: 43%; inhibition in vivo at 10 mg/kg [12]: 28%; Activity [13]: 39%; half-life [14]: 156 min; Activity [15]: 21%; Activity [16]: 38%; inhibition in vivo at 5 mg/kg [17]: 37%; pIC50 [18]: 5.59; Activity [19]: 18%; pIC50 [20]: 7.40; inhibition (Mus musculus [21]): Active |
| CC(=O)Nc1cc(Nc2cc(NC3CC3)n3ncc(C#N)c3n2)ccc1C1CC1 | 39 µL/min/mg | < 1 µM | 0.02 | 21 nM | 3.1 | > 8.52 | 8.52 | 4.72 |  |  |
| CC(=O)Nc1cc(Nc2cc(Nc3ccn(CCN4CCOCC4)n3)n3ncc(C#N)c3n2)ccc1C | 31 µL/min/mg | 10 µM (≈ 5.01 µg/mL) |  | 970 nM | 1.3 | > 8.52 |  |  | < 100 nM |  |
| CC(=O)Nc1cc(Nc2cc(Nc3cn(CCN(C)C)cn3)n3ncc(C#N)c3n2)ccc1C | 25 µL/min/mg | 84 µM (≈ 38.5 µg/mL) |  | 650 nM | 1.5 | > 8.52 |  |  | < 100 nM |  |
| CC(=O)Nc1cc(Nc2cc(Nc3ccn(CCN4CCCC4)n3)n3ncc(C#N)c3n2)ccc1C | 65 µL/min/mg | 3 µM (≈ 1.45 µg/mL) |  | 100 nM | 2.5 | > 8.52 |  |  | < 100 nM | efflux ratio (MDR1 [25]): 100; Papp A→B (MDR1 [26]): 0.2 ×10⁻⁶ cm/s |
| CC(=O)Nc1cc(Nc2cc(NC3COC3)n3ncc(C#N)c3n2)ccc1C | 17 µL/min/mg | 13 µM (≈ 4.91 µg/mL) | 0.28 | 280 nM | 1.6 | > 8.52 | 7.55 | < 4.48 |  |  |
| CC(=O)Nc1cc(Nc2cc(NC3CCC3)n3ncc(C#N)c3n2)c(F)cc1C | 31 µL/min/mg | 5 µM (≈ 1.97 µg/mL) | 0.043 | 410 nM | 3 | > 8.52 | 8.10 | 4.80 |  |  |
| CC(=O)Nc1cc(Nc2cc(NC3CC3)n3nccc3n2)ccc1C |  |  |  |  |  |  | < 5.48 |  |  | pIC50 [27]: 6.57 |
| CC(=O)Nc1cc(Nc2cc(NC3CC3)n3ncc(C#N)c3n2)c(F)cc1C | 36 µL/min/mg | 5 µM (≈ 1.9 µg/mL) | 0.13 | 57 nM | 2.3 | > 8.52 | 8.70 | 4.80 |  | inhibition (Mus musculus [28]): Active |
| CC(=O)Nc1cc(Nc2cc(NC3COC3)n3ncc(C#N)c3n2)c(F)cc1C | 6 µL/min/mg | 22 µM (≈ 8.7 µg/mL) | 0.26 | 610 nM | 1.5 | > 8.52 | 7.68 | < 4.48 |  |  |
| CC(=O)Nc1cc(Nc2cc(NC3COC3)n3ncc(C#N)c3n2)ccc1C1CC1 | < 4 µL/min/mg | 11 µM (≈ 4.44 µg/mL) | 0.2 | 59 nM | 2.2 | > 8.52 | 8.22 | < 4.48 |  | half-life [14]: 84 min; bioavailability [29]: 47%; CL/F [30]: 23 mL/min/kg |
| CC(=O)Nc1cc(Nc2cc(NC3COC3)n3ncc(C#N)c3n2)c(F)cc1C1CC1 | < 4 µL/min/mg | 8 µM (≈ 3.37 µg/mL) | 0.21 | 74 nM | 2.1 | > 8.52 | 8.52 | < 4.48 | < 1000 nM | bioavailability [29]: < 5% |
